From ChEMBL document CHEMBL3621160, “Pseudosaccharin amines as potent and selective KV1.5 blockers” (Bioorg Med Chem Lett, 2015)

Tests used:
[1] = target: L-type calcium channel, benzothiazepine binding site (Rattus norvegicus, UniProt P22002+P27732+Q02485); test: Inhibition of rat L-type calcium channel benzothiazepine binding site at 10 uM relative to control
How it was run: (§1)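 Screening panel of over 37 receptors and enzymes relevant to cardiovascular effects or toxicity. Each target was tested at a single concentration of 10 µM, with % activity reported.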

[2] = target: Somatostatin receptor type 2 (Homo sapiens) (UniProt P30874); test: Inhibition of human SS2 receptor at 10 uM relative to control; how it was run: as §1
[3] = target: Androgen receptor (Rattus norvegicus) (UniProt P15207); test: Inhibition of rat testosterone receptor at 10 uM relative to control; how it was run: as §1
Oryctolagus cuniculus [4] = species: Oryctolagus cuniculus; test: Induction of […] effective refractory period prolongation in rabbit; format: functional
How it was run: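 Rabbits were dosed at 0.3, 1.0 and 3.0 mg/Kg. Effective refractory period was measured in atrium and ventricle, and blood pressure was recorded. The plasma concentration giving 20% atrial ERP prolongation (EC20) was calculated.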

Rattus norvegicus [5] = species: Rattus norvegicus; test: Inhibition of rat N-methyl D-aspartate receptor phencyclidine binding site at 10 uM relative to control
How it was run: (§2)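 Single-concentration screen at 10 µM across a panel of over 37 receptors and enzymes linked to cardiovascular effects or toxicity. Read-out is percent activity.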

[6] = target: D(2) dopamine receptor (Homo sapiens) (UniProt P14416); test: Inhibition of human dopamine D2S receptor at 10 uM relative to control; how it was run: as §1
Rattus norvegicus [7] = species: Rattus norvegicus; test: Inhibition of rat choline transporter at 10 uM relative to control; how it was run: as §2
Rattus norvegicus [8] = species: Rattus norvegicus; test: Inhibition of rat sodium channel site 2 at 10 uM relative to control; how it was run: as §2
Rattus norvegicus [9] = species: Rattus norvegicus; test: Inhibition of rat muscarinic acetylcholine receptor at 10 uM relative to control; how it was run: as §2
Rattus norvegicus [10] = species: Rattus norvegicus; test: Inhibition of rat GABAA central-type benzodiazepine receptor at 10 uM relative to control; how it was run: as §2
[11] = target: D(3) dopamine receptor (Homo sapiens) (UniProt P35462); test: Inhibition of human dopamine D3 receptor at 10 uM relative to control; how it was run: as §1
Oryctolagus cuniculus [12] = species: Oryctolagus cuniculus; test: Toxicity in rabbit assessed as increase in gastrointestinal motility; format: organism-based; conditions: in vivo
[13] = Clearance in rat at 2 mg/kg administered as intra-arterial infusion for 10 mins and 5 mg/kg, po; format: ADME, organism-based; conditions: in vivo, iv
How it was run: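 Rats (3 per compound) received intra-arterial infusion over 10 min or oral gavage. Vehicle for both routes was 40% PEG 400, 40% water and 20% ethanol. Values are means of 3 animals.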

[14] = target: Adrenergic receptor alpha-1 (Rattus norvegicus) (UniProt P15823+P23944+P43140); test: Inhibition of rat alpha-1 adrenergic receptor at 10 uM relative to control; how it was run: as §1
Homo sapiens [15] = species: Homo sapiens; test: Inhibition of calcium channel (unknown origin) at 10 uM relative to control
How it was run: (§3)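 Calcium (ICa) and sodium (INa) currents were measured as percent inhibition at a single concentration of 10 µM. Values are means of 2-4 experiments.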

[16] = target: Histamine H2 receptor (Homo sapiens) (UniProt P25021); test: Inhibition of human histamine H2 receptor at 10 uM relative to control; how it was run: as §1
[17] = target: Glucocorticoid receptor (Rattus norvegicus) (UniProt P06536); test: Inhibition of rat glucocorticoid receptor at 10 uM relative to control; how it was run: as §1
[18] = target: Sodium-dependent serotonin transporter (Homo sapiens) (UniProt P31645); test: Inhibition of human SERT at 10 uM relative to control; how it was run: as §1
[19] = target: Potassium voltage-gated channel subfamily A member 5 (Homo sapiens, UniProt P22460); test: Inhibition of human KV1.5 expressed in mouse L929 cells assessed as decrease in ultrarapid potassium current amplitude; format: cell-based
How it was run: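 Potassium current block was measured in mouse fibroblast L929 cells expressing human KV1.5. IC50 values are means of 2-4 experiments.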

Homo sapiens [20] = species: Homo sapiens; test: Inhibition of sodium channel (unknown origin) at 10 uM relative to control; how it was run: as §3
[21] = target: Neuropeptide Y receptor type 1 (Homo sapiens) (UniProt P25929); test: Inhibition of human NPY1-R at 10 uM relative to control; how it was run: as §1
[22] = target: Cannabinoid receptor 1 (Homo sapiens) (UniProt P21554); test: Inhibition of human CB1 receptor at 10 uM relative to control; how it was run: as §1
[23] = target: B1 bradykinin receptor (Homo sapiens) (UniProt P46663); test: Inhibition of human bradykinin B1 receptor at 10 uM relative to control; how it was run: as §1
[24] = target: Calcitonin receptor (Homo sapiens) (UniProt P30988); test: Inhibition of human calcitonin receptor at 10 uM relative to control; how it was run: as §1
[25] = target: Mineralocorticoid receptor (Rattus norvegicus) (UniProt P22199); test: Inhibition of rat aldosterone receptor at 10 uM relative to control; how it was run: as §1
[26] = target: Melanocyte-stimulating hormone receptor (Homo sapiens) (UniProt Q01726); test: Inhibition of human MC1 receptor at 10 uM relative to control; how it was run: as §1
[27] = target: Adenosine receptor A3 (Homo sapiens) (UniProt P0DMS8); test: Inhibition of human adenosine A3 receptor at 10 uM relative to control; how it was run: as §2

Chain of D(2) dopamine receptor (Homo sapiens) (P14416 whole entry): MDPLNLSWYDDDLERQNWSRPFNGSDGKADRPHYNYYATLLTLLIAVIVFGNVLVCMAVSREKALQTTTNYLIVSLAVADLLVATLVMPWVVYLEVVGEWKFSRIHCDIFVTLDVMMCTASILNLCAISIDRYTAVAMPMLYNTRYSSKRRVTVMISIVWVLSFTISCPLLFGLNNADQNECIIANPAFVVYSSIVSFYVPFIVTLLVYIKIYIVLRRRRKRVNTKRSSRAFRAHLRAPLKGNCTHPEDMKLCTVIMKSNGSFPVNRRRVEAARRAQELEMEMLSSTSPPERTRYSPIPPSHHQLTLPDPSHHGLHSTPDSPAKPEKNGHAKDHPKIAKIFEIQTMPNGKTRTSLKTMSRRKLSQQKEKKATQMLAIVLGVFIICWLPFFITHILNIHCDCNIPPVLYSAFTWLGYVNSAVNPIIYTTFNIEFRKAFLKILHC
Chain of Androgen receptor (Rattus norvegicus) (P15207 whole entry S389L): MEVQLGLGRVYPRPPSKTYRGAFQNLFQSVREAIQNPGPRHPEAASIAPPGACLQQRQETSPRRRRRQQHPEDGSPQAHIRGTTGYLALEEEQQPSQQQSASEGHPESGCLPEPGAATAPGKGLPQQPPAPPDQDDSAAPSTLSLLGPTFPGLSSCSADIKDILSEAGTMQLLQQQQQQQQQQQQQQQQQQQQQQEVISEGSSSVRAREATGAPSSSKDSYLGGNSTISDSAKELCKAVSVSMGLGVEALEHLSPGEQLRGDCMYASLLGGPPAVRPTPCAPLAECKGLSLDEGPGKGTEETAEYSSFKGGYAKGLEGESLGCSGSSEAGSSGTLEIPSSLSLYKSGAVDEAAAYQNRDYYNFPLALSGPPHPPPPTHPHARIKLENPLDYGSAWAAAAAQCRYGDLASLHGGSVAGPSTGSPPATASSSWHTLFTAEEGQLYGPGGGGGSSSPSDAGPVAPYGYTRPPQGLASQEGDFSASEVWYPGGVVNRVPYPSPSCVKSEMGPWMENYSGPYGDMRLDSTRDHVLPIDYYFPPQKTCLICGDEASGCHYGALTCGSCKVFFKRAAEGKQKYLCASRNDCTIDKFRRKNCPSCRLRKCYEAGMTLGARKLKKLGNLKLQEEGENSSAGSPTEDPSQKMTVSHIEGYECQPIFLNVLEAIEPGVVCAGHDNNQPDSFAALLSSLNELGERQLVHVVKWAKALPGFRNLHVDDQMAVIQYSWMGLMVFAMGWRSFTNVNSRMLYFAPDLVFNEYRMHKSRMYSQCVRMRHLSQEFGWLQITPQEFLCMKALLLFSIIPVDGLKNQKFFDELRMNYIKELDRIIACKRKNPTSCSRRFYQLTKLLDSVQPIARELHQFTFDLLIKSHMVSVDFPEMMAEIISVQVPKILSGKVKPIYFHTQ
Chain of Histamine H2 receptor (Homo sapiens) (P25021 whole entry): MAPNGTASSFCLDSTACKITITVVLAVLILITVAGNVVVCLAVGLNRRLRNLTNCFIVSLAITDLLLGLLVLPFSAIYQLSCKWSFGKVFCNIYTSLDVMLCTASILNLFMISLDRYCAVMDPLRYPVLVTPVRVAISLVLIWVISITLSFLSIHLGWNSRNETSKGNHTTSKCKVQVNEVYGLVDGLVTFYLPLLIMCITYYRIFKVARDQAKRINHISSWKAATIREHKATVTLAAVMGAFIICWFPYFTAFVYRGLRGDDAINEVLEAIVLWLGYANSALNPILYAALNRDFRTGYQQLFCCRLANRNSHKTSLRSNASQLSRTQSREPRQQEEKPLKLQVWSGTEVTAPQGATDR
Chain of Sodium-dependent serotonin transporter (Homo sapiens) (P31645 whole entry, looked up): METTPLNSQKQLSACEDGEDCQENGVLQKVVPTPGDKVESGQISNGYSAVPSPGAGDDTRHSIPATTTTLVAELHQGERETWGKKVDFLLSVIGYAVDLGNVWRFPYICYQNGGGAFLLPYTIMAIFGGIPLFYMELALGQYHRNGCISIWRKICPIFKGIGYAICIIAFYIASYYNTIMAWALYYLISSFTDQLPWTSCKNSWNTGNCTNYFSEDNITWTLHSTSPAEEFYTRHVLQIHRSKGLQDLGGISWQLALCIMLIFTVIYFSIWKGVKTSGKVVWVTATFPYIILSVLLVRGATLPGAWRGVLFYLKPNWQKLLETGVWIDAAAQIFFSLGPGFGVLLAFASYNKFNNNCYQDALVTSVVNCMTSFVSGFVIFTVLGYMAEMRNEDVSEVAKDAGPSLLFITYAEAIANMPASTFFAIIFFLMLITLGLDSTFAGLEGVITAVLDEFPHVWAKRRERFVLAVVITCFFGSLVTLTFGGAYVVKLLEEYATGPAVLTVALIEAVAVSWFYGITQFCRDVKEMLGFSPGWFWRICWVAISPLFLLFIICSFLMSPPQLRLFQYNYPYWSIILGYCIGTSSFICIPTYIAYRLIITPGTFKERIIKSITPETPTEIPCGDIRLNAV
Chain of Glucocorticoid receptor (Rattus norvegicus) (P06536 whole entry): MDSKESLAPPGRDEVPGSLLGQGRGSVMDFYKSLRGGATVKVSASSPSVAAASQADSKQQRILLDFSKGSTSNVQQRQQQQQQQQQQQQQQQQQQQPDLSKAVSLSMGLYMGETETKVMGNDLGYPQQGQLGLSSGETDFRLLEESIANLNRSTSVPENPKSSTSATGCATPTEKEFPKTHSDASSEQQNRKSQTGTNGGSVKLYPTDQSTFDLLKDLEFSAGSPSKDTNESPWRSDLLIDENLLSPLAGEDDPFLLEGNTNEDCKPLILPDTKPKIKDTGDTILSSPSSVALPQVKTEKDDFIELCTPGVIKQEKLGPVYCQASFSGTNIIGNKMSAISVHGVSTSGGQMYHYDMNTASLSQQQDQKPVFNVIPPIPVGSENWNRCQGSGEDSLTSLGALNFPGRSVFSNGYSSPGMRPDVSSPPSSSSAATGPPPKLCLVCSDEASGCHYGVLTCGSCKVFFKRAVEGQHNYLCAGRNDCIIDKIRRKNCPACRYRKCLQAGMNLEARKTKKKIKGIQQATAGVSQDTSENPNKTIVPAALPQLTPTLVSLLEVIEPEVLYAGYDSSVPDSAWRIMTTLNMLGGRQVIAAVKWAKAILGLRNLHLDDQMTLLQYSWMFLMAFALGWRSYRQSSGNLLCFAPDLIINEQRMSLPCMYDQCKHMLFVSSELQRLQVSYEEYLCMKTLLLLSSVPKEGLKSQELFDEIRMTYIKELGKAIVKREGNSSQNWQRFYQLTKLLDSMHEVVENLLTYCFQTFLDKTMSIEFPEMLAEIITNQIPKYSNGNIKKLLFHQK
Chain of Somatostatin receptor type 2 (Homo sapiens) (P30874 whole entry): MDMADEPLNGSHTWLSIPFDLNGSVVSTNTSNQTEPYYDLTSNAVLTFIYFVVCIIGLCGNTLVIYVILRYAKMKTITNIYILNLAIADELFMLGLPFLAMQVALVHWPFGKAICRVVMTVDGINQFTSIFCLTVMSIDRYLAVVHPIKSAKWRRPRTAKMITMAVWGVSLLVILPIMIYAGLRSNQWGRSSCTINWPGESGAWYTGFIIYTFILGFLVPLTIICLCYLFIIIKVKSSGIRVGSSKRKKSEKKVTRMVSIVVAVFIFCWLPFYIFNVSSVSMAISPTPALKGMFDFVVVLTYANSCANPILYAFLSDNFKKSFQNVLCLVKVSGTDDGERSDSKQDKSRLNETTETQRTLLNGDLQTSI
Chain of D(3) dopamine receptor (Homo sapiens) (P35462 whole entry): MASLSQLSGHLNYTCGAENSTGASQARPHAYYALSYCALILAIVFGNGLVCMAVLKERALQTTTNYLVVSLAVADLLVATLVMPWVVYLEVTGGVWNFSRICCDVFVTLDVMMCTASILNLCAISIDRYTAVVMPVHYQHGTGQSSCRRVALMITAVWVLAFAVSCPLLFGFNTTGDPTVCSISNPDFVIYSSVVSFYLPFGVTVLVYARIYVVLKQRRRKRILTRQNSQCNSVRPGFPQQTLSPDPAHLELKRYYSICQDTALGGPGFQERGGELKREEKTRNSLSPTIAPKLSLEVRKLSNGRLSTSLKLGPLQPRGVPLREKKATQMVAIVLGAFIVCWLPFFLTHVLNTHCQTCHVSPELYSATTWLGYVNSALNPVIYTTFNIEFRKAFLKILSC
Chain of Potassium voltage-gated channel subfamily A member 5 (P22460 whole entry): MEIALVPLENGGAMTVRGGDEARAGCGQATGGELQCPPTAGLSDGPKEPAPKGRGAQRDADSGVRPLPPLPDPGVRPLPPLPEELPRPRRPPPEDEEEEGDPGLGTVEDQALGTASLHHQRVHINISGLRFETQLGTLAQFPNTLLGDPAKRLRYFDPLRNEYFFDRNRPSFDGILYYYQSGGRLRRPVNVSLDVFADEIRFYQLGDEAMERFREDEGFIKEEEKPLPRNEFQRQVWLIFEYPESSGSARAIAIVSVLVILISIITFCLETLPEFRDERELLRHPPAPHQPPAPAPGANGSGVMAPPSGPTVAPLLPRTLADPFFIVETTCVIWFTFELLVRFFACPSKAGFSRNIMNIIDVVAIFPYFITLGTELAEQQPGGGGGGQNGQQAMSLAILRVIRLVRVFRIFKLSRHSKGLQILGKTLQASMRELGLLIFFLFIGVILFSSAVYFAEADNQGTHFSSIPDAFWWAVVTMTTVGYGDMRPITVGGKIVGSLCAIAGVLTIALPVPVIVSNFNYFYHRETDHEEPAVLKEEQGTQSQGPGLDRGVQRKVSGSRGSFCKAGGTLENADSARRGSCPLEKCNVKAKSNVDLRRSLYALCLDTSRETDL
Chain of Neuropeptide Y receptor type 1 (Homo sapiens) (P25929 whole entry): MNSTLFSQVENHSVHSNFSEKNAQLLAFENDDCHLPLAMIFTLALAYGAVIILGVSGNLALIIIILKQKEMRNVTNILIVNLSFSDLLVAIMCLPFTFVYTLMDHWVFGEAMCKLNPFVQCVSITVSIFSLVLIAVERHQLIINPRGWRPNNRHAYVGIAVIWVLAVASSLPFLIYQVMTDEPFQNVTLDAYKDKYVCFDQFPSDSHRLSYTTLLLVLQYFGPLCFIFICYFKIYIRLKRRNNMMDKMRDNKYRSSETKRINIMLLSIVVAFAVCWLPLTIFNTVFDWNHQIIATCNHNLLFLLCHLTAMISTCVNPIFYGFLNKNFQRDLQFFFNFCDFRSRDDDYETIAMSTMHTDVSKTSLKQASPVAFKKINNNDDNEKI

Compound	inhibition at 10 µM [1] [%]	inhibition [2] [%]	inhibition [3] [%]	EC20 (Oryctolagus cuniculus [4]) [nM]	inhibition (Rattus norvegicus [5]) [%]	inhibition [6] [%]	inhibition (Rattus norvegicus [7]) [%]	inhibition (Rattus norvegicus [8]) [%]	inhibition (Rattus norvegicus [9]) [%]	inhibition (Rattus norvegicus [10]) [%]	inhibition [11] [%]	clearance [13] [mL/min/kg]	inhibition [14] [%]	inhibition (Homo sapiens [15]) [%]	inhibition [16] [%]	inhibition [17] [%]	inhibition [18] [%]	IC50 [19] [nM]	inhibition (Homo sapiens [20]) [%]	other results
COc1cccc2c1C(NC[C@]1(c3ccccc3)CC[C@H](O)CC1)=NS2(=O)=O	0	4	2	600	-6	4	17	9	24	29	-9	27	13	14	19	14	10	34	27	Activity (Oryctolagus cuniculus [12]): Toxic
COc1cccc2c1C(NC[C@]1(c3ccccc3)CC[C@H](NC(=O)OC(C)C)CC1)=NS2(=O)=O	15	6	20	<700	2	-2	1	30	15	2	11	9.4	-6	41	19	17	-6	52	14	inhibition [21]: 8%; inhibition [22]: -8%; inhibition [23]: -4%; inhibition [24]: 4%; inhibition [25]: 16%; inhibition [26]: -6%; inhibition [27]: 64%
